Measurements collected from several papers.
Each line is one published result; the experiments were not run side by side.
pH: 7.4

For `C=CC(=O)N1CC2(CCN(c3nc4c(c(-c5cc(O)cc6ccccc56)c3F)COC(C)(C)C4)C2)C1`, the logD was 4.5.
The logD of `CN1CCN(c2cccc(-c3ccc4ncnc(Nc5ccc([N+](=O)[O-])c(C(F)(F)F)c5)c4c3)c2)CC1` is reported as over 3.9 (shake flask; aqueous buffer).
The logD of `CNS(=O)(=O)c1ccc(Nc2ncc(C(F)(F)F)c(N3CCC(C)(O)CC3)n2)c(C)c1` is reported as 3.8 (shake flask; aqueous buffer; 1 h).
For `CN1CCN(c2cccc(-c3ccc4ncnc(Nc5ccc(Cl)c(C(F)(F)F)c5)c4c3)c2)CC1`, the logD was over 4.3 (shake flask; aqueous buffer).
With `O=C(NCc1nc(-c2ccc(C(F)(F)F)cc2)cs1)[C@H]1CCCN(C(=O)CO[C@H]2CCCNC2)C1` the logD was 0.81 (shake flask; aqueous buffer).
The logD of `CNS(=O)(=O)c1ccc(Nc2ncc(C(F)(F)F)c(N3CCC[C@](C)(O)C3)n2)c(C)c1` is reported as 3.4 (shake flask; aqueous buffer; 1 h).
For `Cc1ccc(Nc2ncnc3ccc(-c4cccc(N5CCOCC5)c4)cc23)cc1`, the logD was over 4.1 (shake flask; aqueous buffer).
`Cc1ccc(Nc2cnnc3ccc(-c4ccc(N5CCCN(C)CC5)cc4)cc23)cn1` gave a logD of 3.3 (shake flask; aqueous buffer).
The logD of `N#Cc1ccc(-c2csc(CNC(=O)[C@H]3CCCN(C(=O)CCN)C3)n2)cc1` is reported as -0.69 (shake flask; aqueous buffer).
`Cn1cc2c(C(=O)O)ccc(NS(=O)(=O)c3ccc(OCC4CCC4)c(Cl)c3)c2n1` gave a logD of 2 (shake flask; aqueous buffer).
For `C=CC(=O)N1CC2(CCN(c3nc4c(c(-c5c(C)ccc6[nH]ncc56)c3C#N)CCC(C)(C)C4)C2)C1`, the logD was 4.3.
`COc1cnc(Nc2cnnc3ccc(-c4ccc(N5CCN(C)CC5)cc4)cc23)nc1` gave a logD of 3.2 (shake flask; aqueous buffer).
With `c1cc(-c2ccc3ncnc(Nc4ncco4)c3c2)cc(N2CC3(COC3)C2)c1` the logD was over 4 (shake flask; aqueous buffer).
For `CNS(=O)(=O)c1ccc(Nc2ncc(C(F)(F)F)c([C@H]3CC[C@@](C)(O)CC3)n2)c(C)c1`, the logD was 4 (shake flask; aqueous buffer; 1 h).
For `CC(C)(N)COCC(=O)N1CCC[C@H](C(=O)NCc2nc(-c3ccc(C(F)(F)F)cc3)cs2)C1`, the logD was 1.4 (shake flask; aqueous buffer).
With `c1cc(-c2ccc3ncnc(Nc4ncco4)c3c2)nc(N2C[C@H]3C[C@@H]2CO3)n1` the logD was 3.1 (shake flask; aqueous buffer).
`CC(C)N=c1cc2n(-c3ccc(Cl)cc3)c3ccccc3nc-2cc1Nc1ccc(Cl)cc1` has a logD of 5.76 (shake flask; aqueous buffer).
`C=CC(=O)N1CC2(CCN(c3nc4c(c(-c5cc(O)cc6ccccc56)c3C#N)COC(C)(C)C4)C2)C1` has a logD of 4.3.
`Cc1nc(Nc2ncnc3ccc(-c4cccc(N5CCOCC5)c4)cc23)oc1C` gave a logD of 4.3 (shake flask; aqueous buffer).
`CCOCC(=O)N1CCC[C@H](C(=O)NCc2nc(-c3ccc(C)nc3)cs2)C1` gave a logD of 1.4 (shake flask; aqueous buffer).
`N=C(CC(O)c1cc2c(F)cc(F)cc2c2cc(C(F)(F)F)ccc12)Nc1ccc(F)c(F)c1` (centres unmarked) has a logD of 4.96.
`CN1CCC(Nc2ncnc3ccc(-c4cccc(N5CCOCC5)c4)cc23)CC1` gave a logD of 2.5 (shake flask; aqueous buffer).
The logD of `NCCOCC(=O)N1CCC[C@H](C(=O)NCc2nc(-c3ccc(C(F)(F)F)cc3)cs2)C1` is reported as 0.47 (shake flask; aqueous buffer).
`Cn1cc2c(C(=O)O)ccc(NS(=O)(=O)c3ccc(Cl)c(Cl)c3)c2n1` has a logD of 0.5 (shake flask; aqueous buffer).
With `O=[N+]([O-])c1ccc(Nc2ncnc3ccc(-c4cccc(N5CCOCC5)c4)cc23)cc1C(F)(F)F` the logD was over 3.4 (shake flask; aqueous buffer).
`O=C(O)c1ccc(NS(=O)(=O)c2ccc(Cl)c(Cl)c2)cc1` has a logD of 0.6 (shake flask; aqueous buffer).
`N[C@@H](COCC(=O)N1CCC[C@H](C(=O)NCc2nc(-c3ccc(C(F)(F)F)cc3)cs2)C1)c1ccccc1` gave a logD of 3 (shake flask; aqueous buffer).
The logD of `O=C(O)c1ccc(NS(=O)(=O)c2ccc(Cl)c(Cl)c2)cc1F` is reported as -0.2 (shake flask; aqueous buffer).
The logD of `C=CC(=O)N1CC2(CCN(c3nc4c(c(-c5cc(O)cc6ccccc56)c3Cl)COC(C)(C)C4)C2)C1` is reported as 4.9.
